Screens deposited in PubChem BioAssay by several laboratories.
In the library only some 4.2% were active in any assay of this set; here they are far more common.
Mot1-301 SUMO: yeast Mot1-301 growth rescue at high temperature, primary screen, SUMOylation pathway inhibitor project, S. cerevisiae, ATP luminescence, 38.5C; growth rescue, % at 18.8 µM; S. cerevisiae Mot1-301 growth rescue; percent above DMSO median, 100 means doubled; 320,000 compounds, 1% hits; AID 2716, 2010;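 active means every valid replicate shows activation above 250% relative to neutral control wells; inactive means the rest, any valid replicate at or below 250%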;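 further: OY570 slx delta 5 strain wells were the positive control but not used for scaling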
hERG rescue: hERG rescue from dofetilide block, primary screen, cell-based, CHO-hERG, FluxOR thallium flux, dofetilide IC70; dofetilide IC70 present; activation (rescue from dofetilide block), less the hit threshold, % at 10 µM; 310,000 compounds, 0.51% hits; AID 1511, 2009;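 active means activation above the mean of controls blocked by dofetilide plus 5 SD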;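 further: thallium influx through hERG after potassium depolarization seen as dye fluorescence rise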
Cl transport mod: KCC2 cotransporter modulators, thallium flux, primary screen, cell-based, HEK293 KCC2, FluoZin-2 fluorescence, MLSMR; Solute carrier family 12 member 5 (Homo sapiens), Q9H2X9; KCC2 cells, thallium flux FluoZin-2 fluorescence; B-score of Tl+ flux slope (higher = more flux/activation; lower = inhibition) at 10 µM; 190,000 compounds, 2.2% hits;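 active means thallium flux slope and its plate-corrected score both differing from the plate sample mean at a set confidence after two filtering rounds, in either direction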;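 further: slope of fluorescence scaled to starting intensity during 10 to 20 s after thallium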
AI-2 QS mod: Vibrio harveyi AI-2 quorum sensing modulators, primary screen, JMH597 strain, luminescence/OD600 ratio; Vibrio harveyi JMH597 AI-2 luminescence/OD600 ratio, 9 h; stronger effect = lower value; strain lacks LuxN and CqsS sensors; 0 = neutral-control median; activity change, % at 7.5 µM; 300,000 compounds, 0.4% hits; in the data active means activity change below about -75%, passing the limit was not always enough; inconclusive means no clear call, values can overlap the other calls;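 further: luminescence divided by OD600 gain over 9 h not by final OD600 alone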
KCNQ1 inh: inhibitors of human KCNQ1 channel, primary screen, cell-based, thallium flux, high-throughput | Potassium voltage-gated channel subfamily KQT member 1 (Homo sapiens), P51787 | CHO-K1 KCNQ1, FluxOR thallium flux fluorescence; stronger effect = higher value | B-score at 10 µM | 310,000 compounds, 1.3% hits;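 active means compounds whose thallium flux B-score, printed positive for inhibition, exceeds three library SD while starting fluorescence stays within three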;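 further: channel opened by potassium depolarization with thallium stimulus after 20 min compound exposure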
KCNQ1 act: potentiators or activators of KCNQ1 channel, primary screen, cell-based, thallium flux, high-throughput | CHO-K1 KCNQ1, thallium flux FluxOR fluorescence; stronger effect = higher value | Potassium voltage-gated channel subfamily KQT member 1 (Homo sapiens), P51787 | B-score at 10 µM | 310,000 compounds, 0.35% hits | AID 2648, 2010;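 active means fluorescence ratio B-score, a plate-corrected score, at least three library SD, with initial intensity B-score within 5 SD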
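assay system = KCNQ1-transfected CHO-K1 cells | medium = assay buffer with matched DMSO | probe or stimulus = depolarizing K+/Tl+ stimulus, K2SO4 and Tl2SO4 each 12.5 mM in 5x stock | dosing = single dose | incubation = dye 90 min, compound 20 min, room temperature | detection = kinetic FluxOR fluorescence, 10 s baseline plus 110 s post-stimulus | evaluation = ratio B score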
KCC2 sec1: KCC2 modulators in sodium-free buffer, confirmation, cell-based, HEK293 KCC2, thallium flux, secondary assay; shares compounds with Cl transport mod; FluoZin2 fluorescence; stronger effect = higher value; normalised thallium flux (F/F0 slope) at 10 µM; 3,700 compounds, 15% hits; AID 1713, 2009;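 active means thallium flux slope above the same plate's solvent-only control mean plus 3 SD; inconclusive means the two replicate wells disagree; inactive means no significant difference from solvent-only control wells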
KCC2 bumet counter: thallium flux persisting under bumetanide in KCC2 cells, confirmation, counter-screen for KCC2 modulator project, cell-based, HEK293 KCC2, FluoZin2, secondary assay 3; shares compounds with Cl transport mod; HEK293-KCC2 + bumetanide/ouabain; stronger effect = higher value; normalized thallium flux at 10 µM; 3,700 compounds, 49% hits;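 active means thallium entry rate above the same plate's blocked-transporter control wells by more than 3 SD; inconclusive means the two repeat wells disagree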;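 further: raw slope of fluorescence over initial fluorescence between 10 and 20 s after thallium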
KCC2 sec2: KCC2 modulators without ouabain present, confirmation, cell-based, HEK293 KCC2, thallium flux, FluoZin2, secondary assay 2; shares compounds with Cl transport mod; thallium flux FluoZin2 fluorescence; actives lie on both sides; F/F0 rise rate, 10–20 s post-thallium; normalized thallium flux at 10 µM; 3,700 compounds, 23% hits;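 active means thallium flux slope more than 3 SD above or below the plate's solvent-only control mean, mostly below; inconclusive means the two repeat wells disagreed; inactive means no significant shift from solvent-only controls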;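 further: raw slope with 0.1% DMSO as baseline and bumetanide as block control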
HEK counter1: thallium flux modulation in parental HEK cells, confirmation, counter-screen for KCC2 modulator project, cell-based, counterscreen 1 | shares compounds with Cl transport mod | HEK293 parental cells, thallium flux FluoZin2, ouabain; baseline-ratio fluorescence slope, 10–20 s after thallium | thallium flux rate (normalised fluorescence) at 10 µM | 3,700 compounds, 46% hits | AID 1716, 2009;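 active means thallium flux rate significantly above the same plate's solvent-only control wells, beyond their mean plus 3 SD; inconclusive means the two replicate wells gave conflicting results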
KCC2 ouabain: KCC2 inhibitors and activators, ouabain retest, confirmation, HEK-KCC2 cells | HEK293-KCC2, thallium flux FluoZin2 fluorescence; bidirectional: low = inhibitor, high = activator | AID 1717, 2009 | 3,700 compounds, 48% hits | raw Tl+ flux slope (below DMSO = inhibition, above = activation) at 10 µM | shares compounds with Cl transport mod;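 active means thallium flux slope beyond 3 SD from same-plate DMSO control mean in most replicates, usually higher, sometimes lower; inconclusive means repeat tests gave conflicting results; inactive means no significant difference from controls in most replicates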;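 further: slope of initial-normalized fluorescence between seconds 10 and 20 after thallium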
HEK counter2: native HEK Tl+ uptake effects, second counter-screen – HEK cells, counterscreen 2, counter-screen for KCC2 modulator project, confirmation; shares compounds with Cl transport mod; HEK293 parental, thallium flux FluoZin-2 fluorescence slope; thallium flux slope at 10 µM; 3,700 compounds, 33% hits; AID 1718, 2009;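 active means thallium flux slope above the same plate's solvent-control mean plus 3 SD in both duplicate wells; inconclusive means duplicate wells that disagreed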;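 further: run without ouabain in cells lacking the KCC2 cotransporter; slope of fluorescence scaled to its starting value between 10 and 20 s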
* marks the source's active call; other numbers are inactive results; i = inactive; ? = inconclusive; . = not tested or not shown.

SMILES	Mot1-301 SUMO	hERG rescue	Cl transport mod	AI-2 QS mod	KCNQ1 inh	KCNQ1 act	KCC2 sec1	KCC2 bumet counter	KCC2 sec2	HEK counter1	KCC2 ouabain	HEK counter2
CCCCc1c(C)nc2ccc(C)cc2c1SCCC(=O)O	0	-9	-3.8*	-22	i	i	0.0065	?	0.023*	0.0075	0.015*	0.01
Cc1cccnc1NC(=O)NC(=O)c1ccc(C(C)(C)C)s1	20	-6	-0.14	28	i	i	.	.	.	.	.	.
Cc1[nH]c(=S)sc1Cc1ccc(Cl)c(Cl)c1	-1	1	49*	-7	i	i	?	0.084*	?	0.037*	0.048*	0.015*
Oc1[nH]c2ccc(Br)cc2c1N=NC(=S)NCC1CCCO1 (configuration not stated)	-12	-17	35*	19	i	i	0.014*	0.048*	0.034	?	0.036*	0.018*
O=C(Cc1csc(-c2ccccc2)n1)NCc1ccc(F)cc1	-17	-8	-5.2*	13	i	i	0.0091	0.0062	0.03*	0.0036	0.016*	0.011
O=C(N/N=C1\CCCc2ccccc21)c1cccc([N+](=O)[O-])c1	5	-1	4.4*	16	i	i	?	0.023*	0.033	0.012*	0.026	0.012*
COC(=O)c1sccc1N(C)S(C)(=O)=O	6	-9	-0.25	14	i	i	.	.	.	.	.	.
CC(C)Cc1ccc(C(=O)NCCOc2ccccc2)o1	29	-8	.	10	i	i	.	.	.	.	.	.
O=[N+]([O-])c1ccc(C2Oc3ccccc3C3CC(c4ccccc4)=NN32)s1 (configuration not stated)	25	.	1.8	.	.	.	.	.	.	.	.	.
Cc1cc(C)c(NC(=O)CCN2C(=O)c3ccccc3S2(=O)=O)c(C)c1	-4	-12	.	5	i	i	.	.	.	.	.	.
Cn1c(O)c(C2=c3ccccc3=NC2=O)[nH]c1=S	42	-1	27*	17	i	i	0.015*	0.061*	0.032	0.031*	0.043*	0.014*
